Test results: paper PMC12366268 (The Febs Journal, 2025)
Like-named read-outs stand apart in the source and are kept apart here.

How the values were obtained:
[1] = Stability in human serum measured by mass spectrometry; type: in vitro ADME; conditions: 25% human serum in PBS
Method in brief: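 Peptide at 10 μM was incubated in 25% human serum in PBS at 37 °C. Aliquots were taken at 0, 2.5, 5, 10, 20, 40 and 60 min into 0.2% formic acid (1:4) containing an internal standard and held at 4 °C. Peptide abundance relative to the internal standard was measured by mass spectrometry and plotted against incubation time.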

PCNA = PCNA (Homo sapiens, UniProt P12004); test: Isothermal titration calorimetry; type: binding; conditions: ITC, pH 7.4, 25 °C, mean ± SEM of n = 3
Chain of PCNA (P12004 whole entry): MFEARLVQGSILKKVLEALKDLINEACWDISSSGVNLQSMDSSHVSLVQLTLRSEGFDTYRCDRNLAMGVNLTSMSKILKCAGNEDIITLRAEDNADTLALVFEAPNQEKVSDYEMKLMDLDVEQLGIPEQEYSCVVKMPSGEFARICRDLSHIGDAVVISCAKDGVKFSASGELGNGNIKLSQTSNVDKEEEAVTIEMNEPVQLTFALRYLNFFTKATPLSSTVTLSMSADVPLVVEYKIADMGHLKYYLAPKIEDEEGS
Method in brief: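 His6-tagged PCNA (HRV 3C site) was IPTG-induced at 37 °C, then purified by Ni-NTA and Superdex 200 SEC. Protein was buffer-exchanged into 20 mM sodium phosphate, 0–500 mM NaCl, 1 mM TCEP, pH 7.4, with peptides dissolved in the same buffer. PCNA was in the cell, peptide in the syringe; 25 °C, 750 rpm stirring. Data were fitted to a one-set-of-sites model; triplicates, SEM.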

[2] = target: T1, proliferating cell nuclear antigen (PCNA) (UniProt P12004 1-261); test: ITC
T1 sequence (P12004 whole entry): as above

[3] = target: T1, proliferating cell nuclear antigen …; test: ITC; remark: listed apart in the source
[4] = target: T1, proliferating cell nuclear antigen …; test: ITC; remark: listed apart in the source
[5] = target: T1, proliferating cell nuclear antigen …; test: ITC; remark: listed apart in the source
[6] = target: T1, proliferating cell nuclear antigen …; test: ITC; remark: listed apart in the source
[7] = target: T1, proliferating cell nuclear antigen …; test: ITC; remark: listed apart in the source

| Molecule | N (binding stoichiometry) (PCNA; 100 mM NaCl) | ΔH (PCNA; 100 mM NaCl) | −TΔS (PCNA; 100 mM NaCl) | N (binding stoichiometry) (PCNA; 200 mM NaCl) | ΔH (PCNA; 200 mM NaCl) | −TΔS (PCNA; 200 mM NaCl) | N (binding stoichiometry) (PCNA; 300 mM NaCl) | ΔH (PCNA; 300 mM NaCl) | Kd [2] | dH [2] | stoichiometry N [2] | Kd [3] | dH [3] | stoichiometry N [3] | Kd [4] | dH [4] | stoichiometry N [4] | Kd [5] | dH [5] | stoichiometry N [5] | further results |
| --- | --- | --- | --- | --- | --- | --- | --- | --- | --- | --- | --- | --- | --- | --- | --- | --- | --- | --- | --- | --- | --- |
| CSCC[C@H](NC(=O)[C@H](CO)NC(=O)[C@@H](NC(=O)[C@H](CCC(N)=O)NC(=O)[C@H](CCCNC(=N)N)NC(=O)[C@H](CCCNC(=N)N)NC(=O)[C@H](CCCCN)NC(=O)[C@H](CCCNC(=N)N)NC(C)=O)[C@@H](C)O)C(=O)N[C@H](C(=O)N[C@@H](CC(=O)O)C(=O)N[C@@H](Cc1ccccc1)C(=O)N[C@@H](Cc1ccc(O)cc1)C(=O)N[C@@H](Cc1c[nH]cn1)C(=O)N[C@@H](CO)C(=O)N[C@@H](CCCCN)C(=O)N[C@@H](CCCNC(=N)N)C(=O)N[C@@H](CCCNC(=N)N)C(N)=O)[C@@H](C)O [p21_140–156] | – | – | – | – | – | – | – | – | – | – | – | – | – | – | – | – | – | – | – | – | half-life at 10 μM [1]: ~11 min |
| Ac-KKKKQTSMTDFYHSKKK-NH2 [p21All–K] | 0.92 ± 0.01 | -68 ± 2 kJ/mol | 28 ± 2 kJ/mol | 0.75 ± 0.02 | -74 ± 4 kJ/mol | 37 ± 4 kJ/mol | 0.71 ± 0.02 | -80 ± 3 kJ/mol | – | – | – | – | – | – | – | – | – | – | – | – | −TΔS (PCNA; 300 mM NaCl): 41 ± 3 kJ/mol; N (binding stoichiometry) (PCNA; 400 mM NaCl): 0.80 ± 0.02; ΔH (PCNA; 400 mM NaCl): -76 ± 3 kJ/mol; −TΔS (PCNA; 400 mM NaCl): 41 ± 4 kJ/mol |
| Ac-KRKKQTSMTDFYHSRKK-NH2 [p21SWAP] | 0.95 ± 0.04 | -60.8 ± 0.9 kJ/mol | 20.5 ± 0.9 kJ/mol | 0.79 ± 0.09 | -76 ± 2 kJ/mol | 38 ± 2 kJ/mol | 0.82 ± 0.04 | -72 ± 4 kJ/mol | – | – | – | – | – | – | – | – | – | – | – | – | −TΔS (PCNA; 300 mM NaCl): 36 ± 4 kJ/mol; N (binding stoichiometry) (PCNA; 400 mM NaCl): 0.79 ± 0.01; ΔH (PCNA; 400 mM NaCl): -74 ± 2 kJ/mol; −TΔS (PCNA; 400 mM NaCl): 38 ± 2 kJ/mol |
| Ac-RRRRQTSMTDFYHSRRR-NH2 [p21All–R] | 0.80 ± 0.05 | -87 ± 1 kJ/mol | 45 ± 2 kJ/mol | 0.73 ± 0.01 | -84 ± 3 kJ/mol | 45 ± 3 kJ/mol | 0.68 ± 0.01 | -83.5 ± 0.9 kJ/mol | – | – | – | – | – | – | – | – | – | – | – | – | −TΔS (PCNA; 300 mM NaCl): 46 ± 1 kJ/mol; N (binding stoichiometry) (PCNA; 400 mM NaCl): 0.61 ± 0.02; ΔH (PCNA; 400 mM NaCl): -81 ± 3 kJ/mol; −TΔS (PCNA; 400 mM NaCl): 44 ± 3 kJ/mol |
| Ac-KRKKQTSMTDFYHSRKK-NH2 [p21_(SWAP) peptide] | – | – | – | – | – | – | – | – | 0.087 µM | -60.8 kJ/mol | 0.95 | 0.206 µM | -76 kJ/mol | 0.79 | 0.407 µM | -72 kJ/mol | 0.82 | 0.547 µM | -74 kJ/mol | 0.79 | – |
| Ac-RRRRQTSMTDFYHSRRR-NH2 [p21_(All–R) peptide] | – | – | – | – | – | – | – | – | 0.045 µM | -87 kJ/mol | 0.8 | 0.139 µM | -84 kJ/mol | 0.73 | 0.273 µM | -83.5 kJ/mol | 0.68 | 0.398 µM | -81 kJ/mol | 0.61 | – |
| Ac-RKRRQTSMTDFYHSKRR-NH2 [p21_(140–156) peptide (wild-type p21 PIP-degron with flanking regions)] | – | – | – | – | – | – | – | – | 0.068 µM | -75.9 kJ/mol | 0.86 | 0.182 µM | -90 kJ/mol | 0.86 | 0.341 µM | -89.6 kJ/mol | 0.76 | 0.606 µM | -93 kJ/mol | 0.8 | Kd [6]: 0.019 µM; dH [6]: -73.9 kJ/mol; stoichiometry N [6]: 0.77; Kd [7]: 0.579 µM; dH [7]: -89 kJ/mol; stoichiometry N [7]: 0.72 |
| Ac-QTSMTDFYHS-NH2 [p21_(core) peptide (isolated p21 core motif QTSMTDFYHS)] | – | – | – | – | – | – | – | – | – | -56 kJ/mol | 0.7 | – | – | – | 34.3 µM | -88 kJ/mol | 0.71 | – | – | – | – |
| Ac-KKKKQTSMTDFYHSKKK-NH2 [p21_(All–K) peptide] | – | – | – | – | – | – | – | – | 0.087 µM | -68 kJ/mol | 0.92 | 0.347 µM | -74 kJ/mol | 0.75 | 0.456 µM | -80 kJ/mol | 0.71 | 0.653 µM | -76 kJ/mol | 0.8 | – |
